Measurements: ChEMBL document CHEMBL1140160, “Evidence for the mechanism of action of the antifungal phytolaccoside B isolated from Phytolacca tetramera Hauman” (J Nat Prod, 2008)
≈ marks a conversion by molar mass, not a printed value. Calls of active or inactive are those of the source. The rule behind the calls is not given here.

Tests used:
[1] = test system: Aspergillus niger; test: Antifungal activity against Aspergillus niger ATCC 9029 after 48 hrs by spectrophotometry; format: functional; settings: ATCC 9029, 48 h
[2] = test system: Aspergillus flavus; test: Antifungal activity against Aspergillus flavus ATCC 9170 after 48 hrs by spectrophotometry; format: functional; settings: ATCC 9170, 48 h, read-out: MIC100
[3] = test system: Candida albicans; test: Antifungal activity against Candida albicans ATCC 10231 after 48 hrs by spectrophotometry; format: functional; settings: ATCC 10231, 48 h; for MIC: read-out: MIC100
[4] = test system: Saccharomyces cerevisiae; test: Antifungal activity against Saccharomyces cerevisiae ATCC 9763 after 48 hrs by sorbitol protection assay by spectrophotometry; format: functional; settings: ATCC 9763, 48 h; for MIC: read-out: MIC100
Summary of the method: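 S. cerevisiae ATCC 9763 by the standard broth microdilution procedure, run on duplicate plates of 2-fold dilutions, one plate with 0.8 M sorbitol added to every well as osmotic support; MICs read at 2 and 7 days.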

[5] = test system: Aspergillus fumigatus; test: Antifungal activity against Aspergillus fumigatus ATCC 26934 after 48 hrs by spectrophotometry; format: functional; settings: ATCC 26934, 48 h, read-out: MIC100
[6] = test system: Neurospora crassa; test: Antifungal activity against Neurospora crassa ATCC 9279 after 48 hrs by spectrophotometry; format: functional; settings: ATCC 9279, 48 h, read-out: MIC100
[7] = test system: Cryptococcus neoformans; test: Antifungal activity against Cryptococcus neoformans ATCC 32264 after 48 hrs by spectrophotometry; format: functional; settings: ATCC 32264, 48 h; for MIC: read-out: MIC100
[8] = test system: Saccharomyces cerevisiae; test: Effect on (1->3)-beta-D-glucan synthase-mediated [14C]-Glucose incorporation in Saccharomyces cerevisiae assessed as residual activity after 30 mins
Summary of the method: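 Membrane fraction (18000g pellet) from early-log S. cerevisiae MATa trp1 ura3 leu2 his3 pep4::HIS3 nuc1::LEU2 broken with glass beads; 15 µg protein in 40 µL; compound 20 µg/assay added in MeOH; [14C]-glucose incorporation into insoluble glucan; 30 min at 30 °C, stopped with 10% TCA; duplicates; papulacandin B as standard.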

[9] = Hemolytic effect in erythrocytes upto 120 mins by spectrophotometry; format: ADME, cell-based; settings: erythrocyte, 2 h
Summary of the method: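 Heparinized human red blood cells washed three times in isotonic PBS pH 7.0, made into a 4% suspension in sterile 5% glucose. Compound from DMSO stock diluted in 5% glucose to final 188 to 9 µM; incubated at 37 °C. Released haemoglobin read at 540 nm. LC100 is the lowest concentration giving complete lysis (clearing). DMSO alone served as the vehicle control.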

[10] = target: T1, Chitin synthase 1 (Saccharomyces cerevisiae S288c) (UniProt P08004); test: Effect on chitin synthase 1-mediated incorporation of [14C]N-Acetylglucosamine in Saccharomyces cerevisiae assessed as residual activity after 90 mins in presence of trypsin
T1 sequence (whole entry): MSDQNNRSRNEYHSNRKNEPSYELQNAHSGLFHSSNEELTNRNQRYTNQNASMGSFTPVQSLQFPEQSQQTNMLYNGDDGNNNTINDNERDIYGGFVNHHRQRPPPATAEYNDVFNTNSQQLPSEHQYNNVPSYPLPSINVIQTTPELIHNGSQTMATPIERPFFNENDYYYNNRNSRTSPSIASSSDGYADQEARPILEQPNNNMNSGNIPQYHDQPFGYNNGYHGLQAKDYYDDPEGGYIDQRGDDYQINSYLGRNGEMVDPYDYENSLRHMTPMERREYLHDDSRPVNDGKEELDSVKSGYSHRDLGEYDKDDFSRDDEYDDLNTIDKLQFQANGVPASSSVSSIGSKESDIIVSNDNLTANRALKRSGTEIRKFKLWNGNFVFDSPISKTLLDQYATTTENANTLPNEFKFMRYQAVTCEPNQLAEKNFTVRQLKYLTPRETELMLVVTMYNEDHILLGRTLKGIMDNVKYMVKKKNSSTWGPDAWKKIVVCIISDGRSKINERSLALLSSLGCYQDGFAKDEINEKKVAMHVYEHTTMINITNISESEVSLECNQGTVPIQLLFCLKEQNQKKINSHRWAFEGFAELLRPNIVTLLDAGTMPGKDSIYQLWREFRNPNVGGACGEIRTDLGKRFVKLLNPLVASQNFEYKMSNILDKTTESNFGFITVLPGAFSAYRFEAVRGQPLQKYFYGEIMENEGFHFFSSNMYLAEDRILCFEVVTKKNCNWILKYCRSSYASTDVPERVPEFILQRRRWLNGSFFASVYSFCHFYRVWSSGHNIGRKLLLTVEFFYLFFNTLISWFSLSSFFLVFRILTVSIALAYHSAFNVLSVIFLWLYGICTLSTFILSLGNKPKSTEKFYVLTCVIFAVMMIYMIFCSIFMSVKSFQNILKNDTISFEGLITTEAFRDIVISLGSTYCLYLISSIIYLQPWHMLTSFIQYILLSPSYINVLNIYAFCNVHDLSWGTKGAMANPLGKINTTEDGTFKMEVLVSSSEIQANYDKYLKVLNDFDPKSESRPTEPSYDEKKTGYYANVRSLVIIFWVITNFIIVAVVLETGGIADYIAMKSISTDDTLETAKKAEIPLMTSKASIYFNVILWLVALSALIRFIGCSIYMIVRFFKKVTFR
Summary of the method: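 Same S. cerevisiae membrane fraction, 30 µg protein in 50 µL; compound 20 µg/assay in MeOH; zymogen activated by trypsin (2 µL of 0.25 µg/µL, 15 min, 30 °C) then stopped with trypsin inhibitor; [14C]-N-acetylglucosamine incorporation into chitin over 90 min at 30 °C, stopped with 10% TCA; duplicates; nikkomycin Z as reference.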

[11] = test system: Neurospora crassa; test: Antifungal activity against Neurospora crassa assessed as increase in thickness of hyphae relative to control at 37 uM; format: functional, organism-based
Summary of the method: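 N. crassa ATCC 9279, 1 × 10^5 spores/mL, grown 24 h at 28 °C with shaking (145 rpm) in YEPD with or without 37 µM. Mycelium fixed in 4% glutaraldehyde in 0.1 M cacodylate, OsO4 and KMnO4 treated, acetone-dehydrated, Spurr-embedded; ultrathin sections stained with uranyl acetate and Reynolds solution; wall thickness measured by transmission electron microscopy.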

[12] = target: T1, Chitin synthase 1 (Saccharomyces cerevisiae S288c); test: Enhancement of chitin synthase 1 activity in Saccharomyces cerevisiae assessed as increase in amount of cell wall chitin at 37 uM by calcofluor staining
Summary of the method: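 Exponentially growing S. cerevisiae ATCC 9763 in YEPD, untreated or exposed to 37 µM, washed and stained with Calcofluor white (20 µM final, 5 min, rt); fluorescence around mother and daughter cell surfaces examined by UV fluorescence microscopy, 400×, same exposure times.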

[13] = test system: Saccharomyces cerevisiae; test: Antifungal activity against Saccharomyces cerevisiae assessed as binding to membrane ergosterol in presence of exogenous ergosterol; format: functional, organism-based
[14] = target: Chitin synthase 1 (Neurospora crassa OR74A) (UniProt P29070); test: Enhancement of chitin synthase 1 activity in Neurospora crassa assessed as increase in cell wall thickness at 37 uM by transmission electron microscopy
Sequence of Chitin synthase 1 (Neurospora crassa OR74A) (P29070 whole entry): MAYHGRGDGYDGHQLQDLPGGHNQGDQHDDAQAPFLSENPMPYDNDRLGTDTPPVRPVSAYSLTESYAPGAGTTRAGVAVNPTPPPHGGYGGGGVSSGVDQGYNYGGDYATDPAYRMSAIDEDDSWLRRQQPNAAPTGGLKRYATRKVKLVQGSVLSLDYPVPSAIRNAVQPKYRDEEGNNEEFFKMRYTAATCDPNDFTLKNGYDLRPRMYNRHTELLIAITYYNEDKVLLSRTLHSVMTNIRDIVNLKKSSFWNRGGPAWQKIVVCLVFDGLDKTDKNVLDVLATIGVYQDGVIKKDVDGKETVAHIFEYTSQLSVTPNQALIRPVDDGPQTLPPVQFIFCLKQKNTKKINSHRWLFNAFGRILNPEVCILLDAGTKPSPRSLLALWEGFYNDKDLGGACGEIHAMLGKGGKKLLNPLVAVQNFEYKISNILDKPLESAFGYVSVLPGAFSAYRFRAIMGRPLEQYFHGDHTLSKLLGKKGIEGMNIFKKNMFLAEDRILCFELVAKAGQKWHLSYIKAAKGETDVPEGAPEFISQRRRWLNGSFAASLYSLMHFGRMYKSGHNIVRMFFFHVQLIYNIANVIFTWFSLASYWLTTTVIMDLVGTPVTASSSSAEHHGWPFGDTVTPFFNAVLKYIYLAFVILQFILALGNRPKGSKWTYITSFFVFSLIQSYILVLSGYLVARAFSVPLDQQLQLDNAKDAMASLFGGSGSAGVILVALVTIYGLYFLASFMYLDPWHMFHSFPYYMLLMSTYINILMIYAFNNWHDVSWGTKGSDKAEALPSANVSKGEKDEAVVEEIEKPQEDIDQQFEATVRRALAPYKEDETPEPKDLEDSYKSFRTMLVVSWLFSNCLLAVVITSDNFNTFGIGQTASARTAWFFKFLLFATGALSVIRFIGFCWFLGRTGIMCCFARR

[15] = target: Chitin synthase 1 (Neurospora crassa OR74A) (UniProt P29070); test: Enhancement of chitin synthase 1 activity in Neurospora crassa assessed as increase in amount of cell wall chitin at 37 uM by calcofluor staining
Summary of the method: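 Exponentially growing N. crassa ATCC 9279 hyphae in YEPD liquid medium, untreated or exposed to 37 µM, washed and stained with Calcofluor white (20 µM final, 5 min, rt), washed; chitin visualised as bluish fluorescence under UV by fluorescence microscopy, 400×, same exposure times.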

[16] = target: T1, Chitin synthase 1 (Saccharomyces cerevisiae S288c); test: Enhancement of chitin synthase 1 activity in Saccharomyces cerevisiae assessed as increase in amount of cell wall chitin at 100 mg by Reissig method
Summary of the method: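 Untreated and 37 µM-treated S. cerevisiae cells (100 mg each) extracted with 6% KOH for 90 min, digested with chitinase and glusulase; N-acetylglucosamine measured by the Reissig reaction (potassium tetraborate, boiling 3 min, DMAB 20 min at 36-38 °C), absorbance at 585 nm; NAG as standard.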

[17] = target: T1, Chitin synthase 1 (Saccharomyces cerevisiae S288c); test: Effect on chitin synthase 1-mediated incorporation of [14C]N-acetylglucosamine in Saccharomyces cerevisiae assessed as residual activity after 90 mins
[18] = test system: Saccharomyces cerevisiae; test: Antifungal activity against Saccharomyces cerevisiae assessed as increase in cellular leakage at 74 uM relative to sodium dodecyl sulphate at 6-48 hrs using spectrophotometry; format: functional
Summary of the method: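 S. cerevisiae ATCC 9763 grown with shaking at 30 °C to early stationary phase, washed twice, diluted to (3-5) × 10^7 cells/mL in cold MOPS buffer pH 6.0; compound at final 74 µM; 2% SDS set as 100% leakage; incubated at 30 °C and sampled at 6, 12, 24 and 48 h; supernatant absorbance at 260 nm; means of at least two independent assays; Student's test.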

Structure (SMILES)	MIC ([1]; read-out: MIC100)	MIC [2]	MIC [3]	MIC [4]	MIC [5]	MIC [6]	MIC [7]	Activity [8]	LC100 [9]	also measured
CC(=O)N1CCN(c2ccc(OCC3COC(Cn4ccnc4)(c4ccc(Cl)cc4Cl)O3)cc2)CC1 (stereo not drawn) [KETOCONAZOLE]	0.25 µM (≈ 0.133 µg/mL)	0.5 µM (≈ 0.266 µg/mL)	1 µM (≈ 0.531 µg/mL)	1 µM (≈ 0.531 µg/mL)	0.13 µM (≈ 0.0691 µg/mL)	2 µM (≈ 1.06 µg/mL)	0.5 µM (≈ 0.266 µg/mL)	–	–	–
CCC(O)/C=C/C=C/C=C/C(=O)OC[C@H]1O[C@@H](O[C@H]2[C@H](OC(=O)/C=C/C=C/CC(O)/C(C)=C/C=C/CCC(C)CC)[C@@H](O)[C@@]3(OCc4cc(O)cc(O)c43)O[C@@H]2CO)[C@H](O)[C@@H](O)[C@H]1O (stereo partly drawn)	–	–	–	–	–	–	–	5%	–	–
COC(=O)[C@@]1(C)CC[C@]2(C(=O)O)CC[C@]3(C)C(=CC[C@@H]4[C@@]5(C)C[C@H](O)[C@H](O[C@@H]6OC[C@@H](O)[C@H](O)[C@H]6O)[C@@](C)(CO)[C@@H]5CC[C@]43C)[C@@H]2C1 [PHYTOLACCOSIDE B]	–	74 µM (≈ 49.2 µg/mL)	74 µM (≈ 49.2 µg/mL)	74 µM (≈ 49.2 µg/mL)	188 µM (≈ 125 µg/mL)	74 µM (≈ 49.2 µg/mL)	112 µM (≈ 74.5 µg/mL)	93.4%	> 188 µM	MIC ([1]; read-out: MIC): 188 µM (≈ 125 µg/mL); MFC [3]: 150 µM (≈ 99.7 µg/mL); MIC50 [3]: 74 µM (≈ 49.2 µg/mL); MIC80 [3]: 74 µM (≈ 49.2 µg/mL); Activity [10]: 166%; MFC [4]: 150 µM (≈ 99.7 µg/mL); MIC50 [4]: 18 µM (≈ 12 µg/mL); MIC80 [4]: 37 µM (≈ 24.6 µg/mL); Activity [11]: Active; Activity [12]: Active; Activity [13]: inactive; Activity [14]: 400 nm; Activity [15]: Active; Activity [16]: 23%; Activity [17]: 190%; MFC [7]: 112 µM (≈ 74.5 µg/mL); MIC50 [7]: 9 µM (≈ 5.98 µg/mL); MIC80 [7]: 74 µM (≈ 49.2 µg/mL); Activity [18]: 17%
C[C@@H]1[C@H](O)[C@@H](C)/C=C/C=C/C=C/C=C/C=C/C=C/C=C/[C@H](O[C@@H]2O[C@H](C)[C@@H](O)[C@H](N)[C@@H]2O)C[C@@H]2O[C@](O)(C[C@@H](O)C[C@@H](O)[C@H](O)CC[C@@H](O)C[C@@H](O)CC(=O)O[C@H]1C)C[C@H](O)[C@H]2C(=O)O [AMPHOTERICIN B]	0.5 µM (≈ 0.462 µg/mL)	0.5 µM (≈ 0.462 µg/mL)	0.84 µM (≈ 0.776 µg/mL)	1.62 µM (≈ 1.5 µg/mL)	0.5 µM (≈ 0.462 µg/mL)	1 µM (≈ 0.924 µg/mL)	0.27 µM (≈ 0.25 µg/mL)	–	13.5 µM	–
